Reference: ChEMBL document CHEMBL1136168, “Novel 3-O-acyl mesquitol analogues as free-radical scavengers and enzyme inhibitors: synthesis, biological evaluation and structure-activity relationship” (Bioorg Med Chem Lett, 2003)

Tests used:
[1] = Free radical scavenging assessed as DPPH color reduction
Method in brief: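 DMSO sample mixed in microplate with 0.1 M Tris-HCl pH 7.4 and 0.5 mM DPPH in absolute ethanol. Incubated 20 min in the dark, A517 read. Scavenging taken as % decolorization versus solvent control. SC50 by linear regression from at least five concentrations in triplicate.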

[2] = target: T1, Xanthine dehydrogenase/oxidase (Homo sapiens, UniProt P47989); assay: Inhibition of Xanthine oxidase; assay type: single protein
Method in brief: (§1)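 DMSO sample preincubated 15 min with xanthine oxidase (1 u/mL stock) in […] phosphate buffer pH 7.5. Started with 0.15 mM xanthine, run 30 min at 29 °C, stopped with 1 N HCl, A290 read. Triplicates; % inhibition versus solvent control; IC50 by linear regression.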

[3] = Free radical scavenging assessed as ABTS (2,2'-azinobis-(3-ethyl benz) thiazoline-6-sulfonic acid) color change
Method in brief: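 ABTS radical cation made by reacting 7 mM ABTS diammonium salt with 2.45 mM potassium persulfate overnight in the dark at room temp, then diluted in PBS pH 7.4 to A734 about 0.70. Sample added to diluted ABTS, A734 read within 1 min. Triplicates with blanks and controls. SC50 by linear regression from at least five concentrations.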

[4] = Inhibition of yeast Alpha-glucosidase; design: species or system Saccharomyces cerevisiae
Method in brief: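 Yeast α-glucosidase (0.74 u/mL) in 100 mM phosphate pH 7.0 with BSA and 0.20% sodium azide. DMSO sample incubated with enzyme 5 min, A405 zero read. Substrate added, 10 min at 26–28 °C, A405 re-read; increase used for % inhibition. Triplicates; IC50 by linear regression.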

[5] = target: T1, Xanthine dehydrogenase/oxidase; assay: Inhibitory concentration against Xanthine oxidase; Not active at 50 ug/mL concentration; assay type: single protein
Method in brief: as §1, with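 “read. Compound blanks had HCl added before enzyme.” for “read.”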

T1 sequence (P47989 whole entry): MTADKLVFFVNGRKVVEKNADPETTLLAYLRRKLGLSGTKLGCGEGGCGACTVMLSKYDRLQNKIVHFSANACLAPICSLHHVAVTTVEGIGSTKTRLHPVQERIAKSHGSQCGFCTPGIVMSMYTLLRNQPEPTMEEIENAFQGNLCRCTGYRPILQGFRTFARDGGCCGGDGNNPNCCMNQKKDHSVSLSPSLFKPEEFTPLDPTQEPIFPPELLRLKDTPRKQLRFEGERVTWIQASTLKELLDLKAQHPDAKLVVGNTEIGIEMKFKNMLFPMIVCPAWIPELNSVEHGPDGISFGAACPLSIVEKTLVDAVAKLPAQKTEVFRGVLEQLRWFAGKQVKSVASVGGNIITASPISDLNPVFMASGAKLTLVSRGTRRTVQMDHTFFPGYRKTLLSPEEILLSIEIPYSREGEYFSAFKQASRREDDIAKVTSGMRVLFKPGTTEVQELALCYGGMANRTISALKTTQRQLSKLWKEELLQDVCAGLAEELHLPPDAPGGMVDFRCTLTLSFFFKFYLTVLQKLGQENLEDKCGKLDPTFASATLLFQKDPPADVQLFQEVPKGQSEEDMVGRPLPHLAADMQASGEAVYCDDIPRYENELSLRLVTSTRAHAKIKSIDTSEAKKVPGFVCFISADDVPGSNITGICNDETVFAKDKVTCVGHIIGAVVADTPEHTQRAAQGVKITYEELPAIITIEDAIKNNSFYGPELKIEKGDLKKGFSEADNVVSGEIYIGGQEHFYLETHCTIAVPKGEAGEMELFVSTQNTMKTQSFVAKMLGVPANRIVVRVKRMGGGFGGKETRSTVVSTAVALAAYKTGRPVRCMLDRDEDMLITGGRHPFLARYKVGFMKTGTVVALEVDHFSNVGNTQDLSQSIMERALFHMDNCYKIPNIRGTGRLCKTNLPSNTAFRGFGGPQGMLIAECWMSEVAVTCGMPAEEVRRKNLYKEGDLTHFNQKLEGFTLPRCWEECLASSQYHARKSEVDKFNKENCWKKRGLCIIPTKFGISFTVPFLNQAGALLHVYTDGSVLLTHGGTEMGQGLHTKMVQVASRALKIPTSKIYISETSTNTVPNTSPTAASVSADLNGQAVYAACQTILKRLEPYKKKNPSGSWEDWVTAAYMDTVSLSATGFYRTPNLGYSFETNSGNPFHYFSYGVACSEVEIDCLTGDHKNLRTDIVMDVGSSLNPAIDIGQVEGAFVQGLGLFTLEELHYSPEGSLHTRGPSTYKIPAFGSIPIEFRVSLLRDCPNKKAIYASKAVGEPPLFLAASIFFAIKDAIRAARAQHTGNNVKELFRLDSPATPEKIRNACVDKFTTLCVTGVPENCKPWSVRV

SC50 [1] [µM] | IC50 [2] [µM] | SC50 [3] [µM] | IC50 [4] [µM] | IC50 [5] | Compound
7.51 | 102 | 11.3 | 12.6 |  | CCCCCCCCCCCCCC(=O)O[C@@H]1Cc2ccc(O)c(O)c2O[C@H]1c1ccc(O)c(O)c1
5.17 | 94.7 | 10.1 | 9.56 |  | CCCCCCCCCCCCCCCC(=O)O[C@@H]1Cc2ccc(O)c(O)c2O[C@H]1c1ccc(O)c(O)c1
21.7 |  |  |  |  | CC(C)(Sc1cc(C(C)(C)C)c(O)c(C(C)(C)C)c1)Sc1cc(C(C)(C)C)c(O)c(C(C)(C)C)c1
7.15 | 150 | 13 | 46.3 |  | CC(=O)O[C@@H]1Cc2ccc(O)c(O)c2O[C@H]1c1ccc(O)c(O)c1
6.72 |  | 14.6 | 82.3 | Not Active | Oc1ccc([C@@H]2Oc3c(ccc(O)c3O)C[C@H]2O)cc1O
6.72 |  |  | 67.3 | Not Active | COc1ccc(C(=O)O[C@@H]2Cc3ccc(O)c(O)c3O[C@H]2c2ccc(O)c(O)c2)cc1
6.07 | 112 | 17.5 | 13.5 |  | CCCCCCCCCC(=O)O[C@@H]1Cc2ccc(O)c(O)c2O[C@H]1c1ccc(O)c(O)c1
15.9 |  | 1.82 |  |  | Cc1c(C)c2c(c(C)c1O)CCC(C)(C(=O)O)O2 (stereo unspecified)
8.89 | 139 | 14.1 | 46.2 |  | CCCC(=O)O[C@@H]1Cc2ccc(O)c(O)c2O[C@H]1c1ccc(O)c(O)c1
7.97 |  |  | 43.3 | Not Active | O=C(O[C@@H]1Cc2ccc(O)c(O)c2O[C@H]1c1ccc(O)c(O)c1)c1ccccc1Cl
8.99 |  |  | 32.8 | Not Active | O=C(O[C@@H]1Cc2ccc(O)c(O)c2O[C@H]1c1ccc(O)c(O)c1)c1ccc(F)cc1
 |  |  | 50 |  | OC[C@H]1NC[C@H](O)[C@@H](O)[C@@H]1O [DUVOGLUSTAT]
11.5 |  |  | 77.8 | Not Active | O=C(O[C@@H]1Cc2ccc(O)c(O)c2O[C@H]1c1ccc(O)c(O)c1)c1ccccc1
9.43 | 156 | 17.8 | 54.5 |  | CCCCCCCCCCCCCCCCCC(=O)O[C@@H]1Cc2ccc(O)c(O)c2O[C@H]1c1ccc(O)c(O)c1
6.68 | 129 | 14.4 | 49.3 |  | CCCCCC(=O)O[C@@H]1Cc2ccc(O)c(O)c2O[C@H]1c1ccc(O)c(O)c1
13.5 |  |  | 178 | Not Active | Oc1cc(O)c2c(c1)O[C@H](c1ccc(O)c(O)c1)[C@H](O)C2 [(-)-EPICATECHIN]
